Assay results from article PMC6785039 (Nature, 2019).
Several values for one entry are separate records, joined by “and”; a condition that tells them apart may be missing. Equal entries are not always repeated.

Tests used:
SLC19A1 [1] = target: T1, SLC19A1 (Homo sapiens, UniProt P41440); assay: [32P] 2’3’-cGAMP uptake and competition uptake assay in THP-1 cells; type: cell-based; conditions: for 2’3’-cGAMP uptake, time course with inhibitor in culture medium: 500 μM, various cell lines (THP-1, U937, K562); for IC50: IC50, competition of [32P] 2’3’-cGAMP uptake, THP-1 cells, varying concentrations of competing, unlabeled ligand, 1 nM [32P] 2’3’-cGAMP; for [32P] 2’3’-cGAMP uptake in presence of unlabeled nucleotide: 200 μM competing; for CDN uptake and/or stimulation: human cells; for CDN uptake: human cell lines and primary cells ex vivo
T1 sequence (P41440 1-591): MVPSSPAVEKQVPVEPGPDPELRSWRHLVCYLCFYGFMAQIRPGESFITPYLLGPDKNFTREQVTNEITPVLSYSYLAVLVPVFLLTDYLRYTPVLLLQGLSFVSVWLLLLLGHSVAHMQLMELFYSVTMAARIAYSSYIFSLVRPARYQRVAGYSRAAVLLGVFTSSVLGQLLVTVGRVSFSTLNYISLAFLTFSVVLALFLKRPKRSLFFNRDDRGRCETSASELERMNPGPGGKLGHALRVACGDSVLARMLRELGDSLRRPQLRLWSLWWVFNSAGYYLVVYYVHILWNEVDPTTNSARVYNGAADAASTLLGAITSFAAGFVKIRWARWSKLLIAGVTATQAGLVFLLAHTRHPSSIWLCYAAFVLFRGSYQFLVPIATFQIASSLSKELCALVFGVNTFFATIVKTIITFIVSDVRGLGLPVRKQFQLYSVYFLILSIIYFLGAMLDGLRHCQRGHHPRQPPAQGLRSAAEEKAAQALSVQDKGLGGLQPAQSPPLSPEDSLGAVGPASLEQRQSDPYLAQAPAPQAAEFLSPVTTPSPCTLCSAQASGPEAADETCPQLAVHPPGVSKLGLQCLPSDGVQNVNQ

SLC19A1 [2] = target: T1, SLC19A1; assay: [32P] 2’3’-cGAMP uptake assay in human PBMCs; type: cell-based
THP-1 cells = type: cell-based, human; conditions: hIFN-β 100 ng/ml, sulfasalazine at high concentrations
SLC19A1 [3] = target: T1, SLC19A1; assay: [3H]-methotrexate uptake assay in THP-1 cells; type: cell-based; conditions: SLC19A1-depleted THP-1 cells, 1h
Outline: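 Cells washed and resuspended at 4x10^6/ml in MHS buffer (20 mM HEPES, 235 mM sucrose, pH 7.4 with MgO). Exposed to 12.3 nM [3H]-methotrexate at 37°C and 5% CO2 for 1 h. Radioactivity was counted by liquid scintillation for 3 min per sample, and counts per minute were normalized to total protein.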

murine splenocytes = assay: [32P] 2’3’-cGAMP uptake assay in primary murine splenocytes; type: cell-based, mouse; conditions: 500 μM competing, unlabeled
SLC19A1 [4] = target: T1, SLC19A1; assay: [32P] 2’3’-cGAMP uptake assay in K562 cells; type: cell-based; conditions: 5 μM, one hour
STING = STING pathway activation; type: cell-based, human; conditions: THP-1 pre-treated with 5 μM
Outline: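 Stimulated 4 h with 100 µM 2'3'-cGAMP, with or without digitonin (5 µg/mL). Read-outs were IFNB1 mRNA by RT-qPCR and STING dimerization/phosphorylation by semi-native PAGE immunoblot. Means of n=2 technical replicates.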

[5] = 500 μM excess, unlabeled, three hours, six healthy donors

2’3’-cGAMP uptake, time course with inhibitor in culture medium (SLC19A1 [1])	IC50 (SLC19A1 [1])	[32P] 2’3’-cGAMP uptake in PBMCs (SLC19A1 [2]; [5])	CDN uptake and/or stimulation (SLC19A1 [1])	Compound	effect on reporter responses to hIFN-β (THP-1 cells)	further results
Sustained inhibition	4.1 nM	strongly inhibited	–	CN1c2c(nc(N)[nH]c2=O)NCC1CNc1ccc(C(=O)N[C@@H](CCC(=O)O)C(=O)O)cc1 (stereo partly shown) [5-me-THF, 5-methyl-tetrahydrofolic acid]	did not inhibit	completeness of inhibition of [32P] 2’3’-cGAMP uptake (SLC19A1 [1]; THP-1, compared to the other (anti-) folates): did not observe complete inhibition; trans-stimulation of 2’3’-cGAMP influx by preloading the cells (SLC19A1 [1]; THP-1, preloaded 30 min, washed, [32P] 2’3’-cGAMP for one hour): augmented
–	–	–	–	Nc1ncnc2c1ncn2[C@@H]1O[C@H](COP(=O)(O)O)[C@@H](O)[C@H]1O [AMP]	–	[32P] 2’3’-cGAMP uptake in presence of unlabeled nucleotide (SLC19A1 [1]; THP-1, one hour): slightly inhibited
–	–	–	–	Nc1nc2c(ncn2[C@@H]2O[C@H](COP(=O)(O)O)[C@@H](O)[C@H]2O)c(=O)[nH]1 [GMP]	–	[32P] 2’3’-cGAMP uptake in presence of unlabeled nucleotide (SLC19A1 [1]; THP-1, one hour): slightly inhibited
Sustained inhibition	4800 nM and 4790 nM	–	almost completely blocked	Nc1nc(=O)c2nc(CNc3ccc(C(=O)N[C@@H](CCC(=O)O)C(=O)O)cc3)cnc2[nH]1 [folic acid]	–	–
Sustained inhibition	–	strongly inhibited	almost completely blocked	CN(Cc1cnc2nc(N)nc(N)c2n1)c1ccc(C(=O)N[C@@H](CCC(=O)O)C(=O)O)cc1 [methotrexate]	did not inhibit	CDN uptake (SLC19A1 [1]): inhibited; uptake of methotrexate in SLC19A1-depleted cells (SLC19A1 [3]): nearly abolished; 2’3’-cGAMP uptake by murine splenocytes (murine splenocytes): did not inhibit
Sustained inhibition	2100 nM and 2060 nM	strongly inhibited	almost completely blocked	O=C(O)c1cc(/N=N/c2ccc(S(=O)(=O)Nc3ccccn3)cc2)ccc1O [sulfasalazine]	blocked	CDN uptake (SLC19A1 [1]): inhibited
–	–	–	–	N-hydroxysuccinimide (NHS)-methotrexate [NHS-methotrexate]	–	2’3’-cGAMP influx in treated cells (SLC19A1 [1]; THP-1, 5 μM, one hour): much reduced; [32P] 2’3’-cGAMP uptake in PBMCs (SLC19A1 [2]; 5 μM pre-treatment, one hour, four healthy donors): strongly inhibited; 2’3’-cGAMP influx in treated cells (SLC19A1 [4]): much reduced; STING activation by 2’3’-cGAMP (STING): blocks STING activation
